A selection: hits, their analogues and other compounds. The true share with any hit is near 1.5%.
APJ antag = blocks the human apelin receptor APJ; P35414; CHO-K1 APJ beta-arrestin complementation, luminescence; 0.32% of 330,000 active; inhibition, % at 20 µM;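 active = inhibition above about 40% at 20 µM, limit read from the data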;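 note: cells challenged with 10 nM apelin-13 agonist together with compound; plate controls were apelin-13 plus DMSO wells for no effect and DMSO wells lacking apelin-13 for full effect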
Target sequence (P35414 whole entry, looked up): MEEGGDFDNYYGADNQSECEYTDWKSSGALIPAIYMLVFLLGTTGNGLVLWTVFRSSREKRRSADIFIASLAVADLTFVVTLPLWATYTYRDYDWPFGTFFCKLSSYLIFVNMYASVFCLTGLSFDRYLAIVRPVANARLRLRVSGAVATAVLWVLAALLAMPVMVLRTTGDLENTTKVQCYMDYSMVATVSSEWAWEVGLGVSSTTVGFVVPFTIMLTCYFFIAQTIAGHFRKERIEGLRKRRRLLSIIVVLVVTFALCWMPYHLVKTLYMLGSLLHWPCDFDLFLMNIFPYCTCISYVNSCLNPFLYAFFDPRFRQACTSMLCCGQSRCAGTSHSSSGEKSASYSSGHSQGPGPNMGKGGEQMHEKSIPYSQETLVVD
CCR6 antagonist = antagonists of human CCR6 receptor. P51684. CHO-K1 CCR6 PathHunter beta-arrestin, luminescence, CCL20-stimulated. inhibition, % at 20 µM. 0.49% of 340,000 active;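 active = compounds whose inhibition of the agonist-driven luminescence signal at 20 µM reaches about 50%, limit read from the data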;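 note: cells stimulated with CCL20 at 14 nM final; plate controls were DMSO with CCL20 for no effect and DMSO without agonist for full effect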
EBI2 block = blocks human EBI2 receptor beta-arrestin signaling | EBI2 beta-arrestin recruitment, luminescence, 7a,25-OHC stimulated | 0.81% of 360,000 active | P32249 | inhibition, % at 5 µM; in the data active = inhibition above about 38%;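 note: enzyme fragment complementation signal reports receptor beta-arrestin coupling in cells; 0% = agonist plus DMSO wells and 100% = wells without agonist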
CXCR6 inh = blocks human CXCR6 beta-arrestin recruitment; O00574; inhibition, % at 20 µM; 0.36% of 360,000 active; CHO-K1 PathHunter CXCR6 beta-arrestin, luminescence; in the data active = inhibition above about 34%, passing the limit was not always enough;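 note: antagonist mode with CXCL16 agonist at 10 nM final; 0% = 10 nM CXCL16 with DMSO and 100% = unstimulated wells without agonist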
APJ ag = APJ receptor agonism | P35414 | CHO-K1 APJ PathHunter beta-arrestin, luminescence; 0% DMSO wells, 100% apelin | activation, % at 20 µM | 0.11% of 330,000 active | AID 2520;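 active = activation more than six SD over the plate average, tested at 20 µM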;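 note: 0% = DMSO alone and 100% = apelin-13 at 10 nM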
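Test system: CHO-K1 APJ beta-arrestin complementation cell line | Compound: Single test compound dose, 20 µM final, 1% DMSO | Incubation: Compound 90 min 25 °C, reagent 1 h | Measured by: beta-gal luminescence | Read-out basis: APJ–arrestin association signal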
EBI2 conf = EBI2 (human) antagonism, single concentration confirmation. 29% of 2,400 active. inhibition, % at 5 µM. shares compounds with EBI2 block. EBI2 beta-arrestin luminescence, 7a,25-OHC antagonism;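 active = inhibition of at least 50%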
EBI2 ag = EBI2 agonism counter-screen | shares compounds with EBI2 block | EBI2-expressing cells, agonist mode, luminescence, 60 min; 0% vehicle, 100% 7α,25-dihydroxycholesterol control | activation, % at 5 µM | 2,400 tested, under 10 active;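 active = activation of at least 50%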
bGal counter = counter-screen for EBI2 antagonists: E. coli beta-galactosidase inhibition; shares compounds with EBI2 block; purified beta-galactosidase, luminescent Galacton Star, 15 min; inhibition, % at 5 µM; 1% of 2,400 active;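 active = replicate-average signal at least 3 plate SD below neutral wells, shown as high inhibition, flagging enzyme-inhibiting false positives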;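 note: 0% = DMSO wells with enzyme and 100% = wells lacking enzyme; higher means stronger loss of beta-gal luminescence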
* = called active by the depositor.

How did O=C(c1cc2c(ccc3ccccc32)o1)N1CCN(c2ncc(C(F)(F)F)cc2Cl)CC1 do in these assays?
APJ antag: 17; CCR6 antagonist: -2; EBI2 block: 91*; CXCR6 inh: -3; APJ ag: 5; EBI2 conf: 79*; EBI2 ag: 0; bGal counter: 4

Results for COc1ccccc1N1CCN(C(=O)c2cc(-c3ccc(F)cc3)on2)CC1 ?
APJ antag: 3; CCR6 antagonist: 3; EBI2 block: 57*; CXCR6 inh: 7; APJ ag: -1; EBI2 conf: 48; EBI2 ag: -1; bGal counter: 6

Results for CCC1CCCCN1CCCn1c(=S)[nH]c2ccccc2c1=O (stereo not given) ?
APJ antag: 17; CCR6 antagonist: 37; EBI2 block: 4; CXCR6 inh: 2; APJ ag: -1

What do the screens show for `COc1ccc(Br)cc1CN(C)C(C)C(=O)Nc1cc([N+](=O)[O-])ccc1OC` (stereo not given)?
APJ antag: 4; CCR6 antagonist: 7; EBI2 block: 40*; CXCR6 inh: 7; APJ ag: -5; EBI2 conf: 13; EBI2 ag: 1; bGal counter: 0

How did S=C(N/N=C/c1ccccc1Cl)Nc1ccccc1 do in these assays?
APJ antag: 33; CCR6 antagonist: 32; EBI2 block: 43*; CXCR6 inh: 12; APJ ag: -3; EBI2 conf: 37; EBI2 ag: 1; bGal counter: 4

How did COc1ccc(/C=C/C(=O)N2CCN(S(=O)(=O)c3ccccc3Br)CC2)cc1OC do in these assays?
APJ antag: 1; CCR6 antagonist: 7; EBI2 block: 74*; CXCR6 inh: 3; APJ ag: 2; EBI2 conf: 49; EBI2 ag: -2; bGal counter: -12

How did CC(C)CCNC(=O)c1cc(S(=O)(=O)N2CCC3(CC2)OCCO3)ccc1F do in these assays?
EBI2 block: -14; CXCR6 inh: -2

How did Cc1cc(Br)c2c(c1)/C(=C/C(=O)c1cccs1)C(=O)N2 do in these assays?
APJ antag: -52; CCR6 antagonist: 2; EBI2 block: 34; CXCR6 inh: -2; APJ ag: 2

Results for Cc1cccc(Oc2nc3ccccn3c(=O)c2/C=C(\C#N)C(=O)NC2CCS(=O)(=O)C2)c1 (stereo not given) ?
APJ antag: -6; CCR6 antagonist: -1; EBI2 block: 45*; CXCR6 inh: 5; APJ ag: -1; EBI2 conf: 53*; EBI2 ag: 0; bGal counter: -18

How did CN(O)/C=C1\C(=O)Nc2ccccc21 do in these assays?
APJ antag: -22; CCR6 antagonist: 12; EBI2 block: -4; CXCR6 inh: -2; APJ ag: 1

Results for CC(=O)Nc1ccc(NC(=O)c2csc([C@@H]3O[C@H](CO)[C@H](O)[C@H](O)[C@H]3O)n2)cc1 ?
EBI2 block: -6; CXCR6 inh: 6

What do the screens show for `Cc1ccc(C)c(OCCC(=O)N2CCN(S(=O)(=O)c3cc(C)ccc3C)CC2)c1`?
APJ antag: 11; CCR6 antagonist: 5; EBI2 block: 66*; CXCR6 inh: 3; APJ ag: -1; EBI2 conf: 44; EBI2 ag: 5; bGal counter: 8

Results for Cc1cc(Cl)n2c(nc3ccccc32)c1C#N ?
CCR6 antagonist: 17; EBI2 block: -11; CXCR6 inh: 12

Results for COc1ccc(N2C(=O)c3ccccc3NC(=O)C2C(=O)Nc2ccc(N3CCOCC3)cc2)cc1 (stereo not given) ?
EBI2 block: 0

How did CCOC(=O)C1=CCN(S(=O)(=O)c2ccccc2Cl)C1c1cccc(C)c1 (stereo not given) do in these assays?
EBI2 block: 40*; CXCR6 inh: 1; EBI2 conf: 25; EBI2 ag: 0; bGal counter: 8

Results for COc1ccc(C(c2nnnn2-c2ccc3c(c2)OCCO3)N2CCN(C/C=C/c3ccccc3)CC2)cc1 (stereo not given) ?
EBI2 block: 60*; CXCR6 inh: 19; EBI2 conf: 41; EBI2 ag: 2; bGal counter: 0

High-throughput results (PubChem)
